Measured values reported in ChEMBL document CHEMBL4052702 (Bioorg Med Chem Lett, 2017).
pIC50: −log10 of the molar value.

What was measured:
[1] = molecular target: T1, Histone deacetylase 2 (Homo sapiens, UniProt Q92769); assay: Inhibition of HDAC2 (unknown origin) assessed as remaining enzyme activity at 0.125 uM by ELISA-based assay
How it was run: (§1)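 Isoform screen by ELISA-based HDAC activity assay against HDAC1, HDAC2, HDAC3 and HDAC6. Each analog was tested at one final concentration: 0.025, 0.125, 0.25 or 1.25 µM. Read-out is percent deacetylase activity remaining, given as the mean with standard error of at least two independent trials.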

[2] = species: Homo sapiens; assay: Inhibition of HDAC in human HeLa-S3 cells lysates assessed as remaining enzyme activity at 8 x 10^-6 M pre-incubated for 15 mins before HDAC-Glo I/II substrate addition and measured after 30 mins post substrate addition; assay type: cell-free
[3] = molecular target: T2, Histone deacetylase 1 (Homo sapiens, UniProt Q13547); assay: Inhibition of HDAC1 (unknown origin) assessed as remaining enzyme activity at 0.125 uM by ELISA-based assay; how it was run: as §1
[4] = Inhibition of HDAC in human HeLa-S3 cells lysates pre-incubated for 15 mins before HDAC-Glo I/II substrate addition and measured after 30 mins post substrate addition; assay type: cell-based
[5] = species: Homo sapiens; assay: Inhibition of HDAC in human HeLa-S3 cells lysates assessed as remaining enzyme activity at 1 x 10^-6 M pre-incubated for 15 mins before HDAC-Glo I/II substrate addition and measured after 30 mins post substrate addition; assay type: cell-free
[6] = molecular target: T3, Protein deacetylase HDAC6 (Homo sapiens) (UniProt Q9UBN7); assay: Inhibition of HDAC6 (unknown origin) assessed as remaining enzyme activity at 0.125 uM by ELISA-based assay; how it was run: as §1
T3 sequence (whole entry): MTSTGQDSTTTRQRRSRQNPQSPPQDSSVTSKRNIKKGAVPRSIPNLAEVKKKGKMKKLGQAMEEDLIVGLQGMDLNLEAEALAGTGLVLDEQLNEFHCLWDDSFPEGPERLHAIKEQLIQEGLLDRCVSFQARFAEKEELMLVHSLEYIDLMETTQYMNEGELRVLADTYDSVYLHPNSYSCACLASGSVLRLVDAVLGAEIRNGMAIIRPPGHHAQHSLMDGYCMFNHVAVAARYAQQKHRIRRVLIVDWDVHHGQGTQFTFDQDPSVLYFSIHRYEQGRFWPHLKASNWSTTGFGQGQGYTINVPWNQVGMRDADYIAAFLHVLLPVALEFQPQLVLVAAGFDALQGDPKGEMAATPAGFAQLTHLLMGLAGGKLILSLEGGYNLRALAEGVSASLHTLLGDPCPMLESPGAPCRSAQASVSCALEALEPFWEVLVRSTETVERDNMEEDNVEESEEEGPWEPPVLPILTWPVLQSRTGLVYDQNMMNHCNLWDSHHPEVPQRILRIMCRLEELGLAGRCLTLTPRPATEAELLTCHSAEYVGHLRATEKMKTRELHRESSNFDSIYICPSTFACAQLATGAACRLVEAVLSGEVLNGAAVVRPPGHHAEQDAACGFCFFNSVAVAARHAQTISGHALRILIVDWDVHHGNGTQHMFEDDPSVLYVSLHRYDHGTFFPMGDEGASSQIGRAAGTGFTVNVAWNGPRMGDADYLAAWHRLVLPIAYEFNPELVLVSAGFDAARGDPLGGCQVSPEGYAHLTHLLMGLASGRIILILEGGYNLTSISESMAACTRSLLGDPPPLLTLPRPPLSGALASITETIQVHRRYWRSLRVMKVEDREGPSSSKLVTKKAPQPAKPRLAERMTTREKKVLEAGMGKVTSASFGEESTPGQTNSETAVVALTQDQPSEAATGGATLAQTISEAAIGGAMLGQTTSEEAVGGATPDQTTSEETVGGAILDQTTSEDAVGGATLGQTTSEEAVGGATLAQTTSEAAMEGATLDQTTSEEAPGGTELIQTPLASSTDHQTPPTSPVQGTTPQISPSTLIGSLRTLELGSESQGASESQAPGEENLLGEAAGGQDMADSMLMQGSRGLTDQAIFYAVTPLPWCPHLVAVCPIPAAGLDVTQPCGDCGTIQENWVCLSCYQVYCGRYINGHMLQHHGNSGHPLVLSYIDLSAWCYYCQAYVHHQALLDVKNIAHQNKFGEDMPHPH

[7] = species: Homo sapiens; assay: Inhibition of HDAC in human HeLa-S3 cells lysates assessed as remaining enzyme activity at 5 x 10^-7 M pre-incubated for 15 mins before HDAC-Glo I/II substrate addition and measured after 30 mins post substrate addition; assay type: cell-free
[8] = species: Homo sapiens; assay: Inhibition of HDAC in human HeLa-S3 cells lysates assessed as remaining enzyme activity at 4 x 10^-6 M pre-incubated for 15 mins before HDAC-Glo I/II substrate addition and measured after 30 mins post substrate addition; assay type: cell-free
[9] = species: Homo sapiens; assay: Inhibition of HDAC in human HeLa-S3 cells lysates assessed as remaining enzyme activity at 2 x 10^-6 M pre-incubated for 15 mins before HDAC-Glo I/II substrate addition and measured after 30 mins post substrate addition; assay type: cell-free
[10] = molecular target: T4, Histone deacetylase 3 (Homo sapiens, UniProt O15379); assay: Inhibition of HDAC3 (unknown origin) assessed as remaining enzyme activity at 0.125 uM by ELISA-based assay; how it was run: as §1
[11] = species: Homo sapiens; assay: Inhibition of HDAC in human HeLa-S3 cells lysates assessed as remaining enzyme activity at 3.13 x 10^-8 M pre-incubated for 15 mins before HDAC-Glo I/II substrate addition and measured after 30 mins post substrate addition; assay type: cell-free
[12] = molecular target: T4, Histone deacetylase 3; assay: Inhibition of HDAC3 (unknown origin) assessed as remaining enzyme activity at 0.025 uM by ELISA-based assay; how it was run: as §1
[13] = species: Homo sapiens; assay: Inhibition of HDAC in human HeLa-S3 cells lysates assessed as remaining enzyme activity at 6.25 x 10^-8 M pre-incubated for 15 mins before HDAC-Glo I/II substrate addition and measured after 30 mins post substrate addition; assay type: cell-free
[14] = molecular target: T3, Protein deacetylase HDAC6 (Homo sapiens); assay: Inhibition of HDAC6 (unknown origin) assessed as remaining enzyme activity at 0.025 uM by ELISA-based assay; how it was run: as §1
[15] = molecular target: T2, Histone deacetylase 1; assay: Inhibition of HDAC1 (unknown origin) assessed as remaining enzyme activity at 0.025 uM by ELISA-based assay; how it was run: as §1
[16] = molecular target: T1, Histone deacetylase 2; assay: Inhibition of HDAC2 (unknown origin) assessed as remaining enzyme activity at 0.025 uM by ELISA-based assay; how it was run: as §1
[17] = species: Homo sapiens; assay: Inhibition of HDAC in human HeLa-S3 cells lysates assessed as remaining enzyme activity at 1.25 x 10^-7 M pre-incubated for 15 mins before HDAC-Glo I/II substrate addition and measured after 30 mins post substrate addition; assay type: cell-free
[18] = species: Homo sapiens; assay: Inhibition of HDAC in human HeLa-S3 cells lysates assessed as remaining enzyme activity at 2.5 x 10^-7 M pre-incubated for 15 mins before HDAC-Glo I/II substrate addition and measured after 30 mins post substrate addition; assay type: cell-free

T1 sequence (Q92769 whole entry, canonical isoform): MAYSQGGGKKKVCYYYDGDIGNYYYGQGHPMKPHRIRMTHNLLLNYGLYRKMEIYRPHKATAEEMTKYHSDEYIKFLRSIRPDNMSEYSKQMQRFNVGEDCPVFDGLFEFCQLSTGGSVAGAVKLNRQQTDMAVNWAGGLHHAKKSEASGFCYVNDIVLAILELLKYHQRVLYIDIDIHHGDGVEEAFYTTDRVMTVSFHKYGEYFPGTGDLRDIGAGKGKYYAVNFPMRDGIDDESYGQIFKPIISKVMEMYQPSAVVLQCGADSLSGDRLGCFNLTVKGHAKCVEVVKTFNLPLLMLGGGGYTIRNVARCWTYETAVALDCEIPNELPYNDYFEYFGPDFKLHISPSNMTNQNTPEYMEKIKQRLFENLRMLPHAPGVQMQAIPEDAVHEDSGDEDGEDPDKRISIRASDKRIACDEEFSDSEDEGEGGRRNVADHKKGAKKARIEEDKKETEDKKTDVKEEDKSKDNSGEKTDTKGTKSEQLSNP
T4 sequence (O15379 whole entry): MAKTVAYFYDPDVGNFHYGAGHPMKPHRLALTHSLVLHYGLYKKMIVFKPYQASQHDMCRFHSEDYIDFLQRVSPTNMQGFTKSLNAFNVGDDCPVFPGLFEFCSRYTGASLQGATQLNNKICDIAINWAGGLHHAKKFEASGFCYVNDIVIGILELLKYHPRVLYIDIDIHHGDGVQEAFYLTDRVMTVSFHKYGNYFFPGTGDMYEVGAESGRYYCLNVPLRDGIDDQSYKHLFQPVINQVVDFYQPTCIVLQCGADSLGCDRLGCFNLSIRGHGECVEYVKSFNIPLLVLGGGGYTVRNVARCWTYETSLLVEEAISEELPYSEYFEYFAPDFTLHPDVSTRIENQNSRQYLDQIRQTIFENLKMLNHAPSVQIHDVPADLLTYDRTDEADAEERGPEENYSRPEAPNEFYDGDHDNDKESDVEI
T2 sequence (Q13547 whole entry): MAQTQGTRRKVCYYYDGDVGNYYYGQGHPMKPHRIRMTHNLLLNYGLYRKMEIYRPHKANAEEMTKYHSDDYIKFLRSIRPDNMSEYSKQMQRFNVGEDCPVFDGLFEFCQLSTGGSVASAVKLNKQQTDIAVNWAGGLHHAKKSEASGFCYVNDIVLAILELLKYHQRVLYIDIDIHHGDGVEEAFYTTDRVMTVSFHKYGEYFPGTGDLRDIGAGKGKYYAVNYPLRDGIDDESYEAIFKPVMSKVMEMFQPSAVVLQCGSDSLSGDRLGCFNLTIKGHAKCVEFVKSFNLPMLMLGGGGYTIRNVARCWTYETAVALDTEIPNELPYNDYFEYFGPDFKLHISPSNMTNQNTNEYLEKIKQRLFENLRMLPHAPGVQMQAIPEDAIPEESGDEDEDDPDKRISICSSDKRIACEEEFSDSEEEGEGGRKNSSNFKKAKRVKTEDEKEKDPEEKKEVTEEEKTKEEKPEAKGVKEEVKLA

Activity [1]	Activity [3]	pIC50 [4]	Activity [6]	Activity [10]	Activity [12]	Activity [14]	Activity [15]	Activity [16]	SMILES	Activity [2]	Activity [5]	Activity [7]	Activity [8]	Activity [9]	Activity [11]	Activity [13]	Activity [17]	Activity [18]
85%	83%	5.66	63%	86%					O=C(CCCC(CCC(=O)Nc1ccccc1)c1ccccc1)NO (centres undefined)	15%	74%	94%	31%	53%				
					80%	63%	67%	81%	CC(CCCC(=O)NO)CCC(=O)Nc1ccccc1 (centres undefined)			14%			85%	68%	44%	15%
